The values below come from PMC3063522 (Journal of agricultural and food chemistry, 2011).

≈ marks a conversion by molar mass, not a printed value. Entries after “also recorded” stand apart in the source; their conditions may differ.

Series [1] can be described thus: Cytotoxicity. It is filed as cell-based. The following applies: human, SK-MEL malignant melanoma cells. The procedure, abridged: (§1)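 Anti-proliferative assay run alongside four human tumour lines (SK-MEL, KB, BT-549, SK-OV-3) and two noncancerous kidney lines (Vero, LLC-PK11). Doxorubicin served as the positive control.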
Series [2] can be described thus: Cytotoxicity to RAW 264.7 cells in the iNOS assay. It counts as cell-based, mouse. The settings on record: mouse, RAW 264.7 macrophages.
A short description of series [3]: Cytotoxicity. The following applies: human, SK-OV-3 ovary carcinoma cells. It is filed as cell-based. In outline: as §1
Series [4] has as its system adult A. aegypti female mosquitoes. As to the kind of experiment: Adult mosquito topical toxicity assay. The settings on record: topical, 3.12 μg per insect; acetone/DMSO control gave 5.8±1.8%. It counts as in vivo.
Series [5] is described as follows: Cytotoxicity. The settings on record: human, KB oral epidermal carcinoma cells. It counts as cell-based. In outline: as §1
Series [6] is described as follows: Cytotoxicity towards HL-60 cells in the antioxidant assay. It counts as cell-based. The settings on record: human, HL-60 promyelocytic leukemia cells.
A short description of series [7]: Cytotoxicity. It is filed as cell-based. The settings on record: pig, LLC-PK11 kidney epithelial cells. The procedure, abridged: as §1
Series [8] concerns Phomopsis obscurans. Kind of series: Antifungal broth dilution microbioassay, Phomopsis obscurans. It is filed as cell-based. In outline: (§2)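 Broth microdilution adapted from the NCCLS M27-A yeast method for conidia-forming filamentous plant-pathogenic fungi. The commercial fungicide captan served as the internal standard in every assay. Means were compared by SAS analysis of variance with Fisher's protected LSD. For P. viticola and P. obscurans, activity was read at 120 and 144 h of incubation.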
For orientation: Dilution methods test growth across graded concentrations, often in twofold steps.

A short description of series [9]: Cytotoxicity. It counts as cell-based. The following applies: African green monkey, Vero kidney fibroblasts. The procedure, abridged:
as §1

A short description of series [10]: Cytotoxicity. The settings on record: human, BT-549 breast ductal carcinoma cells. It is filed as cell-based. The procedure, abridged:
as §1

Series [11] concerns RAW 264.7 cells. As to the kind of experiment: Cytotoxicity to RAW 264.7 cells in the iNOS assay. It counts as cell-based, mouse. The settings on record: RAW 264.7 cells, same assay.
Series [12] concerns mosquito larvae. Kind of series: Mosquito larvae toxicity bioassay. It is filed as in vivo. The settings on record: Figure 4. The procedure, abridged:
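Larval toxicity bioassay, run in triplicate. Controls were untreated, DMSO-acetone carrier, and permethrin as the positive control.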

Series [13] deals with Phomopsis viticola. As to the kind of experiment: Antifungal broth dilution microbioassay, Phomopsis viticola. It counts as cell-based. The procedure, abridged: as §2
Series [14] has as its system Botrytis cinerea. Kind of series: Antifungal broth dilution microbioassay, Botrytis cinerea. It counts as cell-based. The procedure, abridged: as §2
The conditions of series [15]: homologous standards for the HPLC regression; cited from earlier work.
[16] abbreviates: 120 and 144 h (from 120 to 144 h).

What is called IC50 is the concentration needed to halve the response being measured. High values mean lower potency, low ones higher potency. Consider `CC(C)/C=C/c1c(O)cc(/C=C/c2ccc(O)c(O)c2)cc1O` [Compound 1, arachidin-1], for which the IC50 in [1] is 15 µg/mL (≈ 48 µM); in series [2], 8.3 µg/mL (≈ 26.6 µM); in series [3] it was 14.5 µg/mL (≈ 46.4 µM); in series [5], 4.8 µg/mL (≈ 15.4 µM); in series [6] it was 5.2 µg/mL (≈ 16.6 µM); in series [7], 2.8 µg/mL (≈ 8.96 µM). Also, the results for the 50% inhibitory concentration (IC50) in series [9] and in series [10] were 12 µg/mL (≈ 38.4 µM) and 4.8 µg/mL (≈ 15.4 µM), respectively. In addition, in series [4], the “Adult mosquito mortality rate ± SD” value is “marginally active”. For the same compound, the “Antifungal activity against P. obscurans” value in series [8] (setting [16]) is “did not exhibit any activity”.

In the case of `CC(C)=CCc1c(O)cc(/C=C/c2ccc(O)cc2)cc1O` [Compound 2, arachidin-2], the IC50 is 20 µg/mL (≈ 67.5 µM) in [1]; more than 25 µg/mL in series [2]; more than 25 µg/mL in series [3]; 22.5 µg/mL (≈ 75.9 µM) in [5]; 16 µg/mL (≈ 54 µM) in series [6]; 13.5 µg/mL (≈ 45.6 µM) in series [7]. The concentration for half-maximal inhibition (IC50) in [9] amounted to 13.5 µg/mL (≈ 45.6 µM); in series [10], 7.5 µg/mL (≈ 25.3 µM). In addition, the “Inhibition of iNOS activity (NO production) in RAW 264.7 cells IC50 Cytotoxicity” value in series [11] was “no cytotoxicity”. Moreover, the “Antifungal activity against P. obscurans” value in [8] (setting [16]) was “did not exhibit any activity”.

For `CC(C)/C=C/c1c(O)cc(/C=C/c2ccc(O)cc2)cc1O` [Compound 3, arachidin-3], the IC50 in series [1], in [2], in series [3], in series [5], in series [6] and in [7] was more than 25 µg/mL each time. The half-maximal inhibitory concentration (IC50) in series [9] and in series [10] was more than 25 µg/mL each time. Moreover, the “Inhibition of iNOS activity (NO production) in RAW 264.7 cells IC50 Cytotoxicity” value in series [11] was “no cytotoxicity”. Moreover, the “Antifungal activity against P. obscurans” value in series [8] (setting [16]) is “did not exhibit any activity”.

As to `CC(C)=CCc1c(O)cc(/C=C/c2ccccc2)cc1O` [Compound 5, chiricanine A], the half-maximal inhibitory concentration (IC50) was 20 µg/mL (≈ 71.3 µM) in [1]; 13 µg/mL (≈ 46.4 µM) in [2]; more than 25 µg/mL in [3]; more than 25 µg/mL in series [5]; 19 µg/mL (≈ 67.8 µM) in [6]; 19.5 µg/mL (≈ 69.6 µM) in [7]. In addition, the IC50 in [9] and in series [10] was more than 25 µg/mL in each case. Moreover, in series [12], the “Toxicity to mosquito larvae” value is “significantly lower toxicity”. Further, the “Adult mosquito mortality rate ± SD” value in series [4] turned out to be 6.7±5.8%. The “Antifungal activity against P. obscurans” value in series [8] (setting [16]) is recorded as “highest levels of inhibition”; in series [8] (144 h of incubation), “more fungicidal; also recorded: very high”. In [13] (144 h of incubation), the “Antifungal activity against P. viticola” value is reported as “more fungicidal”.

With `CC(C)(O)C(O)Cc1cc(/C=C/c2cc(O)cc(O)c2)ccc1O` (stereo not drawn) [Compound 7, arahypin-2], the half-maximal inhibitory concentration (IC50) in series [1], in series [2], in series [3], in [5], in series [6] and in series [7] was more than 25 µg/mL in each case. Also, the IC50 in [9] and in [10] was more than 25 µg/mL in each case. Besides, the “Adult mosquito mortality rate ± SD” value in series [4] is reported as “marginally active”. The “Antifungal activity against P. obscurans” value was “highest levels of inhibition” in [8] (setting [16]), “very high” in series [8] (120 h) and “extremely low” in series [8] (144 h of incubation).

As for `CC1(C)C=Cc2c(O)cc(/C=C/c3ccc(O)cc3)cc2O1` [Compound 10, arahypin-5], the half-inhibitory concentration (IC50) in series [1] was 17.5 µg/mL (≈ 59.5 µM); in series [2], 16 µg/mL (≈ 54.4 µM); in series [3] it was more than 25 µg/mL; in [5] it was more than 25 µg/mL; in series [6], 4.5 µg/mL (≈ 15.3 µM); in series [7], 19.5 µg/mL (≈ 66.2 µM). For the same compound, the IC50 in [9] and in [10] was more than 25 µg/mL throughout. Also, the “Adult mosquito mortality rate ± SD” value in series [4] was 5.8±1.8%. In series [8] (144 h of incubation), the “Antifungal activity against P. obscurans” value is reported as “more fungicidal”. In addition, in series [13] (144 h of incubation), the “Antifungal activity against P. viticola” value is reported as “more fungicidal”.

Consider `COc1cc(/C=C/c2ccc(O)cc2)cc(OC)c1` [Compound 21, pterostilbene], for which the IC50 is more than 25 µg/mL in series [1]; more than 25 µg/mL in [2]; more than 25 µg/mL in series [3]; more than 25 µg/mL in series [5]; 21 µg/mL (≈ 81.9 µM) in [6]; more than 25 µg/mL in [7]. The IC50 in [9] and in [10] was more than 25 µg/mL each time. In addition, the “Inhibition of iNOS activity (NO production) in RAW 264.7 cells IC50 Cytotoxicity” value in series [11] is listed as “no cytotoxicity”. The “Toxicity to mosquito larvae” value in series [12] is reported as “highest activity; also recorded: somewhat greater activity”.

As for `Oc1ccc(/C=C/c2cc(O)cc(O)c2)cc1` [Compound 24, resveratrol, reference compound], the IC50 in series [1] is more than 25 µg/mL; in series [2], more than 25 µg/mL; in [3] it was more than 25 µg/mL; in series [5] it was more than 25 µg/mL; in series [6], 8 µg/mL (≈ 35 µM); in series [7], more than 25 µg/mL. Also, the IC50 in series [9] and in series [10] was more than 25 µg/mL in each case. Further, the “Inhibition of iNOS activity (NO production) in RAW 264.7 cells IC50 Cytotoxicity” value in [11] is recorded as “no cytotoxicity”. Moreover, the “Toxicity to mosquito larvae” value in [12] is “significantly lower toxicity”. Moreover, the “Antifungal activity against P. viticola” value in series [13] (at the highest concentrations, Figure 2D) was “essentially inactive”. Moreover, the “Growth inhibition of B. cinerea” value is “minimal activity” in [14] (48 h) and “no activity” in series [14] (72 h).

In the case of `CCCc1ccccc1` [propylbenzene], in series [15], the “log P (known constants of standards)” value is recorded as 3.69.
